Experimental data published in ChEMBL document CHEMBL4177771, “Endoplasmic Reticulum-Localized Two-Photon-Absorbing Boron Dipyrromethenes as Advanced Photosensitizers for Photodynamic Therapy” (J Med Chem, 2018).
Values belong to the compound of their own block, whether it stands above or below them. Activity calls are given as the source filed them. The rule behind the calls is not given here.

Columns and labels:
HeLa [1] = assay: Induction of apoptosis in human HeLa cells at 2 uM incubated in dark for 2 hrs measured after 3 hrs by propidium iodide staining-based laser scanning microscopic method; type: cell-based
Summary of the method: (§1)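 HeLa cells given 2 μM for 2 h, rinsed and re-fed. Irradiated with 800 nm laser (400 mW) for 10 min at 37 °C, 5% CO2; dark controls kept unirradiated. After 3 h, stained with PI (50 μg in 1 mL PBS) for 10 min, rinsed. Imaged with PI excited at 488 nm (550–700 nm) and BODIPY at 633 nm (640–735 nm), plus bright field.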

HeLa [2] = assay: Induction of apoptosis in human HeLa cells at 2 uM preincubated in dark for 2 hrs followed by two photon irradiation for 10 mins measured after 3 hrs by propidium iodide staining-based laser scanning microscopic method; type: functional, cell-based; summary of the method: as §1
[3] = Dark toxicity against human HeLa cells assessed as decrease in cell viability at 0.0125 to 0.4 uM incubated for 2 hrs by MTT assay; type: cell-based
Summary of the method: (§2)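 Cells seeded at 2 × 10^5 cells mL−1 in 96-well plates 24 h before; incubated with compound (0.4–0.0125 μM or 8–0.5 μM series) in dark 2 h, washed with PBS, re-fed, kept unirradiated. MTT (3 mg mL−1) added, 4 h at 37 °C, DMSO added, absorbance at 490 nm. Mean ± SEM of three independent experiments, each in quadruplicate. HepG2 cells were grown in RPMI 1640 and HeLa in DMEM.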

[4] = Drug uptake in human HeLa cells at 2 uM incubated for 2 hrs upon one-photon excitation by confocal microscopic method; type: ADME, cell-based
Summary of the method: (§3)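 HeLa cells (about 1.2 × 10^5) grown overnight on glass-bottom dishes, then treated with 2 μM in medium containing 0.125% v/v DMF and 0.025% v/v Tween 80 for 2 h. Rinsed with PBS and imaged by laser scanning microscopy with 633 nm (one-photon) or 800 nm (two-photon) excitation.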

[5] = Drug uptake in lysosome of human HeLa cells at 2 uM after 2 hrs by […]-based confocal microscopic method; type: ADME, subcellular
[6] = Dark toxicity against human HepG2 cells assessed as decrease in cell viability at 0.0125 to 0.4 uM incubated for 2 hrs by MTT assay; type: cell-based; conditions: hepg2, 2 h; summary of the method: as §2
HepG2 [7] = assay: Induction of endoplasmic reticulum stress in human HepG2 cells assessed as upregulation of GRP78 expression at 0.15 uM after 4 to 8 hrs in absence of light by Western blot method; type: cell-based; conditions: hepg2, 0.15 µM
Summary of the method: (§4)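 HepG2 cells in 60 mm dishes treated with 150 nM in RPMI 1640, with or without illumination (λ > 610 nm). Lysed in RIPA buffer at 2, 4, 6 and 8 h after PDT. Equal protein run on 10% polyacrylamide gels and transferred to PVDF. Blocked in 5% nonfat milk, probed for GRP78, CHOP and actin, with HRP chemiluminescent detection. Control cells were illuminated without compound.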

HepG2 [8] = assay: Ratio of compound activity for induction of reactive oxygen species generation in human HepG2 cells at 0.8 uM in presence of light to in absence of light; type: toxicity, cell-based; conditions: hepg2, 0.8 µM
Summary of the method: (§5)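 HepG2 cells in 96-well plates incubated 2 h with 0.05–0.8 μM in RPMI 1640, washed, then loaded with H2DCFDA (10 μM in HBSS) for 30 min at 37 °C in dark. Washed, re-fed with HBSS, then irradiated (λ > 610 nm) or left dark. Fluorescence read at 485/535 nm. Mean with SEM of three independent experiments.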

HepG2 [9] = assay: Induction of reactive oxygen species generation in human HepG2 cells at 0.05 to 0.8 uM after 2 hrs in absence of light by H2DCFDA probe-based fluorescence assay; type: cell-based; conditions: hepg2, 2 h; summary of the method: as §5
HepG2 [10] = assay: Increase in intracellular calcium levels in human HepG2 cells at 0.05 to 0.8 uM after 2 hrs in presence of light by fluo-3 AM dye-based fluorescence assay relative to control; type: functional
Summary of the method: (§6)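 HepG2 cells in 96-well plates given 0.05–0.8 μM in RPMI 1640 for 2 h, with or without illumination (λ > 610 nm). Afterwards washed, loaded with Fluo-3 AM (2.5 μM in HBSS) for 1 h at 37 °C in dark. Washed, re-fed with HBSS, fluorescence read at 485/535 nm. Mean with SEM of three independent experiments.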

HepG2 [11] = assay: Photocytotoxicity against human HepG2 cells assessed as decrease in cell viability at 0.19 uM preincubated in dark for 2 hrs followed by illumination by halogen lamp for 20 mins by MTT assay relative to control; type: functional
Summary of the method: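 Light-dose study: HepG2 cells given 0.19 μM for 2 h, washed twice with PBS, re-fed, then illuminated with halogen lamp (λ > 610 nm, 40 mW cm−2) for 10, 15, 20 or 25 min. Viability by MTT (4 h, 37 °C), DMSO, absorbance at 490 nm.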

[12] = Drug uptake in lysosome of human HepG2 cells at 2 uM after 2 hrs by […]-based confocal microscopic method; type: ADME, subcellular; conditions: hepg2, 2 h
[13] = Drug uptake in human HepG2 cells at 2 uM after 2 hrs by flow cytometric method; type: ADME, cell-based; conditions: hepg2, 2 h
Summary of the method: (§7)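 Cells in 35 mm dishes incubated in RPMI 1640 at 37 °C, 5% CO2, with 2 μM for 2 h or 4 μM for 4 h. Rinsed, trypsinised, pelleted at 400g, resuspended in HBSS. Flow cytometry on 10^4 cells: excitation 640 nm, emission 720–840 nm. Triplicate; mean ± SD of three independent experiments.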

HepG2 [14] = assay: Induction of reactive oxygen species generation in human HepG2 cells at 0.05 to 0.8 uM after 2 hrs in presence of light by H2DCFDA probe-based fluorescence assay; type: functional, cell-based; summary of the method: as §5
HepG2 [15] = assay: Induction of endoplasmic reticulum stress in human HepG2 cells assessed as upregulation of CHOP expression at 0.15 uM after 4 to 8 hrs in absence of light by Western blot method; type: cell-based; conditions: hepg2, 0.15 µM; summary of the method: as §4
HepG2 [16] = assay: Induction of endoplasmic reticulum stress in human HepG2 cells assessed as upregulation of GRP78 expression at 0.15 uM after 4 to 8 hrs in presence of light by Western blot method; type: functional, cell-based; summary of the method: as §4
[17] = Drug uptake in mitochondria of human HeLa cells at 2 uM after 2 hrs by Mito-tracker green-based confocal microscopic method; type: ADME
Summary of the method: (§8)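 Cells on glass-bottom dishes given 2 μM for 2 h or 4 μM for 4 h at 37 °C. After PBS washes, stained in HBSS with 0.2 μM ER-tracker or Mito-tracker green for 15 min at 37 °C. Confocal imaging: trackers excited at 488 nm, emission 500–570 nm; BODIPY excited at 633 nm, emission 650–760 nm.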

HepG2 [18] = assay: Photocytotoxicity against human HepG2 cells assessed as decrease in cell viability preincubated in dark for 2 hrs followed by illumination by halogen lamp for 20 mins by MTT assay; type: functional, cell-based
Summary of the method: (§9)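 Cells seeded at 2 × 10^5 cells mL−1 in 96-well plates 24 h before; 2 h dark incubation with compound (0.0125–0.4 μM or 0.5–8 μM), PBS wash, re-feed. Then 300 W halogen lamp with red filter (λ > 610 nm), 40 mW cm−2, 20 min at r.t. (48 J cm−2). MTT read-out at 490 nm. IC50 = concentration killing 50% of cells. Three independent experiments, quadruplicate.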

[19] = Induction of singlet oxygen generation in DMF assessed as increase in decay of DPBF at 1 uM by spectroscopic method
HepG2 [20] = assay: Induction of endoplasmic reticulum stress in human HepG2 cells assessed as upregulation of CHOP expression at 0.15 uM after 4 to 8 hrs in presence of light by Western blot method; type: functional, cell-based; summary of the method: as §4
[21] = Drug uptake in mitochondria of human HepG2 cells at 2 uM after 2 hrs by Mito-tracker green-based confocal microscopic method; type: ADME; conditions: hepg2, 2 h; summary of the method: as §8
HeLa [22] = assay: Induction of apoptosis in human HeLa cells assessed as cell shrinkage at 2 uM preincubated in dark for 2 hrs followed by two photon irradiation for 10 mins measured after 3 hrs by bright field microscopic method; type: functional, cell-based; summary of the method: as §1
[23] = Drug uptake in human HeLa cells at 2 uM after 2 hrs by flow cytometric method; type: ADME, cell-based; summary of the method: as §7
[24] = Induction of singlet oxygen generation in PBS assessed as increase in decay of DPBF at 2 uM by spectroscopic method; type: functional
[25] = Drug uptake in endoplasmic reticulum of human HepG2 cells at 2 uM after 2 hrs by ER-tracker green-based confocal microscopic method; type: ADME, subcellular; conditions: hepg2, 2 h; summary of the method: as §8
HeLa [26] = assay: Photocytotoxicity against human HeLa cells assessed as decrease in cell viability preincubated in dark for 2 hrs followed by illumination by halogen lamp for 20 mins by MTT assay; type: functional, cell-based; summary of the method: as §9
[27] = Drug uptake in human HeLa cells at 2 uM incubated for 2 hrs upon two-photon excitation by confocal microscopic method; type: ADME, cell-based; summary of the method: as §3
HepG2 [28] = assay: Increase in intracellular calcium levels in human HepG2 cells at 0.05 to 0.8 uM after 2 hrs in absence of light by fluo-3 AM dye-based fluorescence assay; type: ADME, cell-based; conditions: hepg2, 2 h; summary of the method: as §6
[29] = Stability of the compound in PBS at 2 uM measured over 25 mins in presence of illumination by halogen lamp; type: physicochemical; conditions: buffer
[30] = Drug uptake in endoplasmic reticulum of human HeLa cells at 2 uM after 2 hrs by ER-tracker green-based confocal microscopic method; type: ADME, subcellular; summary of the method: as §8

Drug uptake [4]: Active
Drug uptake [5]: Not Active
Drug uptake [12]: Not Active
Drug uptake [13]: Active
Drug uptake [17]: Not Active
Drug uptake [21]: Not Active
Drug uptake [23]: Active
Drug uptake [25]: Active
Drug uptake [27]: Active
Stability [29]: Stable
Drug uptake [30]: Active
SMILES: COCCOCCOCCOc1ccc(/C=C/C2=[N+]3C(=C(c4ccc(OCC(=O)NCCc5ccc(S(=O)(=O)NC(=O)NC6CCCCC6)cc5)cc4)c4c(C)c(Br)c(/C=C/c5ccc(OCCOCCOCCOC)cc5)n4[B-]3(F)F)C(C)=C2Br)cc1
Activity (HeLa [1]): Non-Toxic
Activity (HeLa [2]): Active
Activity [3]: Non-Toxic
Activity [6]: Non-Toxic
Activity (HepG2 [7]): Non-Toxic
Ratio (HepG2 [8]): 9
Activity (HepG2 [9]): Non-Toxic
fold change (FC) (HepG2 [10]): 3.5
Activity (HepG2 [11]): 50%
Activity (HepG2 [14]): Dose-dependent effect
Activity (HepG2 [15]): Non-Toxic
Activity (HepG2 [16]): Active
IC50 (HepG2 [18]): 160 nM
Activity [19]: Active
Activity (HepG2 [20]): Active
Activity (HeLa [22]): Active
Activity [24]: Active
IC50 (HeLa [26]): 90 nM
Activity (HepG2 [28]): Non-Toxic

Drug uptake [5]: Not Active
Drug uptake [12]: Not Active
Drug uptake [17]: Not Active
Drug uptake [21]: Not Active
Drug uptake [25]: Not Active
Drug uptake [30]: Not Active
SMILES: CCOC(=O)COc1ccc(C2=C3C(C)=C(Br)C(/C=C/c4ccc(OCCOCCOCCOC)cc4)=[N+]3[B-](F)(F)n3c(/C=C/c4ccc(OCCOCCOCCOC)cc4)c(Br)c(C)c32)cc1
